ChEMBL document CHEMBL1269001, “Design, synthesis and biological evaluation of quinoline amide derivatives as novel VEGFR-2 inhibitors” (Bioorg Med Chem Lett, 2010)
pIC50: −log10 of the molar value.

Key:
[1] = target: Vascular endothelial growth factor receptor 2 (Homo sapiens, UniProt P35968); test: Inhibition of VEGFR2
HUVEC [2] = test: Inhibition of […]-induced proliferation in HUVEC cells assessed as BrdU incorporation by ELISA; type: functional, cell-based; conditions: Homo sapiens
In short: (§1)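 HUVEC were seeded in 5% FBS medium on type 1 collagen-coated plates and incubated overnight at 37 °C, 5% CO₂. The medium was replaced with inhibitor at various concentrations in serum-free medium. Cells were incubated a further 72 h, with BrdU added during the last 18–24 h. Incorporation was read by ELISA.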

HUVEC [3] = test: Inhibition of VEGF-induced proliferation in HUVEC cells assessed as BrdU incorporation by ELISA; type: functional, cell-based; conditions: Homo sapiens; in short: as §1

Chain of Vascular endothelial growth factor receptor 2 (P35968 whole entry): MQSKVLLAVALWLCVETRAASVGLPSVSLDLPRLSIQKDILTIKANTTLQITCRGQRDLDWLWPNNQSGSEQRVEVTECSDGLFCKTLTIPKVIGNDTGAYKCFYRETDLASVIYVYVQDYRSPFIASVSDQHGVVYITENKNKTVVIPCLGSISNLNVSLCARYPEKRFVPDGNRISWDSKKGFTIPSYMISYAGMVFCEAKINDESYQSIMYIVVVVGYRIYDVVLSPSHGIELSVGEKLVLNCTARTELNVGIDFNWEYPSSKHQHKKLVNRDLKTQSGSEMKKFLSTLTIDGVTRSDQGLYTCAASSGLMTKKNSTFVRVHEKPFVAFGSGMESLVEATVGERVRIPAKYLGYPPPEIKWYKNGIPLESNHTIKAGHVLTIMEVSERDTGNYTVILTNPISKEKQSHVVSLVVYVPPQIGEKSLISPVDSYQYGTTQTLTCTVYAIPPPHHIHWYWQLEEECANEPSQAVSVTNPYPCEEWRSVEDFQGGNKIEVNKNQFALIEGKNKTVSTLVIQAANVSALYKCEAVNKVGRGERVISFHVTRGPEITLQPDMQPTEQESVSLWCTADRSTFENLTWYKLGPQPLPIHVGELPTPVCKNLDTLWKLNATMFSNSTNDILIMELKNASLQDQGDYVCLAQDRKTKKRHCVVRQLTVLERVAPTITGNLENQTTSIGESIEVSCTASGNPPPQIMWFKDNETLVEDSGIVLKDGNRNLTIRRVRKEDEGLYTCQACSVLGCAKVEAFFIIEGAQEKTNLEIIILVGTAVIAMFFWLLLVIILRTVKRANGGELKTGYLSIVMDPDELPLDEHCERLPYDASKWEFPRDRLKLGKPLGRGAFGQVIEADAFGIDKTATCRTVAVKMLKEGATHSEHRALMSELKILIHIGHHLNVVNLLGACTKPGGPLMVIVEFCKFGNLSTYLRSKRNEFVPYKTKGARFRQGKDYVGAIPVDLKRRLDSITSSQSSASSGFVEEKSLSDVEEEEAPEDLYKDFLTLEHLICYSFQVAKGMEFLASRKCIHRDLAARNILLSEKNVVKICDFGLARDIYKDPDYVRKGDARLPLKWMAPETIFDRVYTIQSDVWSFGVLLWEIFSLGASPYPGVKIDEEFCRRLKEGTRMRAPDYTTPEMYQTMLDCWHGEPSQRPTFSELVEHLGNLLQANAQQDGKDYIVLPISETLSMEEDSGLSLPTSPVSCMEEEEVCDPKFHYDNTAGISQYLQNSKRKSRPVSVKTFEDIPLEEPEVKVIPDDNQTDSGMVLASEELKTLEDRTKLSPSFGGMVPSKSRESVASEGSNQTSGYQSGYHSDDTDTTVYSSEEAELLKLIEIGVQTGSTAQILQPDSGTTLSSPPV

Row | pIC50 [1] | Structure (SMILES) | pIC50 (HUVEC [2]) | pIC50 (HUVEC [3])
1 | 6.87 | O=C(Nc1cccc2cccnc12)c1ccccc1 | 5.94 | 7.14
2 | 6.90 | O=C(Nc1cccc2cccnc12)c1ccc(Cl)cc1 | 6.66 | 7.82
3 | 7.63 | O=C(Nc1cccc2cccnc12)c1ccccc1Cl | 5.94 | 6.91
4 | 7.07 | O=C(Nc1cccc2cccnc12)c1ccc(Cl)nc1 | 6.25 | 6.85
5 | 6.68 | O=C(Nc1cccc2cccnc12)c1cncc(Br)c1 | 6.46 | 6.68
6 | 6.97 | O=C(Nc1cnc2ccccc2c1)c1ccccc1 | 7.17 | 7.10
7 | 7.05 | O=C(Nc1cnc2ccccc2c1)c1cncc(Br)c1 | 5.94 | 7.23
8 | 6.95 | O=C(Nc1cccc2cccnc12)c1ccc([N+](=O)[O-])cc1 | 6.35 | 7.33
9 | 7.78 | O=C(Nc1cccc2cccnc12)c1cccc([N+](=O)[O-])c1 | 6.68 | 7.80
10 | 8.42 | O=C(Nc1cccc2cccnc12)c1cc(Cl)ccc1O | 6.96 | 8.26
11 | 8.02 | Cc1ccc(C(=O)Nc2cccc3cccnc23)c(O)c1 | 7.35 | 7.70
12 | 7.58 | Cc1cccc(C(=O)Nc2cccc3cccnc23)c1O | 5.94 | 7.58
13 | 8.26 | O=C(Nc1cccc2cccnc12)c1cc(Br)cnc1O | 6.25 | 7.89
14 | 7.87 | Cc1cnc(O)c(C(=O)Nc2cccc3cccnc23)c1 | 5.94 | 7.87
15 | 7.55 | Cc1cccc(C(=O)Nc2cnc3ccccc3c2)c1Br | 6.18 | 7.94
16 | 6.49 | Cc1cc(Cl)cc(C(=O)Nc2cnc3ccccc3c2)c1 | 6.25 | 7.12
17 | 7.49 | O=C(Nc1cnc2ccccc2c1)c1cc(Br)cc(Br)c1O | 6.62 | 7.72
18 | 7.14 | O=C(Nc1cnc2ccccc2c1)c1cccc(Cl)c1O | 6.47 | 7.55
19 | 7.91 | Cc1cc(Br)cc(C(=O)Nc2cnc3ccccc3c2)c1O | 6.33 | 7.72
20 | 7.63 | O=C(Nc1cnc2ccccc2c1)c1cc(Cl)cnc1Br | 5.91 | 7.23
21 | 6.99 | Cc1cnc(Cl)c(C(=O)Nc2cnc3ccccc3c2)c1 | 6.05 | 7.11
22 | 6.95 | Cc1cc(Br)cc(C(=O)Nc2cnc3ccccc3c2)c1 | 6.14 | 7.05
23 | 7.49 | O=C(Nc1cnc2ccccc2c1)c1cc(Cl)c(O)nc1O | 6.34 | 7.84
24 | 7.59 | Cc1cccc(C(=O)Nc2cnc3ccccc3c2)c1O | 6.11 | 7.45
